For orientation: Kd means a measure of binding affinity in units of concentration. Higher therefore signals weaker binding. One may read the pKb as −log10 of the Kb, conventionally taken in molar units.

Where only a bound is given, the exact number is not on record here.

Experiment [1] addresses T1, Somatostatin receptor type 3 (Homo sapiens, UniProt P32745). Put plainly: Binding affinity to human SST3 receptor.
Experiment [2] concerns the target Somatostatin receptor type 1 (Homo sapiens, UniProt P30872). Nature of the experiment: Binding affinity to human SST1 receptor.
The species named for experiment [3] is Homo sapiens. Put plainly: Selectivity for human SST3 over human SST5.
The target of experiment [4] is Somatostatin receptor type 4 (Homo sapiens, UniProt P31391). Nature of the experiment: Binding affinity to human SST4 receptor.
Experiment [5] deals with Somatostatin receptor type 5 (Homo sapiens, UniProt P35346). Put plainly: Binding affinity to human SST5 receptor.
The species named for experiment [6] is Homo sapiens. Nature of the experiment: Selectivity for human SST3 over human SST2.
Experiment [7] concerns the target Somatostatin receptor type 1 (Rattus norvegicus, UniProt P28646). Put plainly: Displacement of [125I]SRIF-14 from rat cortex membrane SST1 receptor. For orientation: Loss of bound radioactivity is the signal in a displacement assay; it reports binding, not function.
Experiment [8] concerns the target Somatostatin receptor type 2 (Homo sapiens, UniProt P30874). Put plainly: Binding affinity to human SST2 receptor.
For experiment [9], the target named is Somatostatin receptor type 2 (Rattus norvegicus, UniProt P30680). Nature of the experiment: Displacement of [125I]SRIF-14 from rat cortex membrane SST2 receptor.
The species named for experiment [10] is Homo sapiens. Put plainly: Selectivity for human SST3 over human SST4.
The species named for experiment [11] is Homo sapiens. Put plainly: Selectivity for human SST3 over human SST1.
The target in experiment [12] is T1, Somatostatin receptor type 3. Put plainly: Antagonist activity at human recombinant SST3 receptor expressed in CHO cells assessed as inhibition of SRIF14-induced cAMP accumulation. The class given is functional, cell-based. The procedure, abridged:
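cAMP-based functional assay with human recombinant sst3 receptors expressed in CHO cells; test agent's antagonism of SRIF-14 response measured, pKB derived; n = 6.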
Background: Changes in cAMP serve as a functional read-out for many G protein-coupled receptors.

T1 sequence (P32745 whole entry): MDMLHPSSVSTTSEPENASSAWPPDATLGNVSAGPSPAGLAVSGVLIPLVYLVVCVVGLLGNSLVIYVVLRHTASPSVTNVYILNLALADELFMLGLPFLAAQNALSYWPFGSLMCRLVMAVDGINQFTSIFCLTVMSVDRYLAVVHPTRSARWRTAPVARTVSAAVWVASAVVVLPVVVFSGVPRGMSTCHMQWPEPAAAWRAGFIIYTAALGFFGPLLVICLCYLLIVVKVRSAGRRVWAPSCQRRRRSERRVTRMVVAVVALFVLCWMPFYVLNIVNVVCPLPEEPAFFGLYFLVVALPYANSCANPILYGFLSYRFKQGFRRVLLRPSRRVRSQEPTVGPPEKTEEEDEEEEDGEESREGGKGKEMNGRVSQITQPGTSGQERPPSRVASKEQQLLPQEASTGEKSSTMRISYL
Sequence of Somatostatin receptor type 4 (P31391 whole entry): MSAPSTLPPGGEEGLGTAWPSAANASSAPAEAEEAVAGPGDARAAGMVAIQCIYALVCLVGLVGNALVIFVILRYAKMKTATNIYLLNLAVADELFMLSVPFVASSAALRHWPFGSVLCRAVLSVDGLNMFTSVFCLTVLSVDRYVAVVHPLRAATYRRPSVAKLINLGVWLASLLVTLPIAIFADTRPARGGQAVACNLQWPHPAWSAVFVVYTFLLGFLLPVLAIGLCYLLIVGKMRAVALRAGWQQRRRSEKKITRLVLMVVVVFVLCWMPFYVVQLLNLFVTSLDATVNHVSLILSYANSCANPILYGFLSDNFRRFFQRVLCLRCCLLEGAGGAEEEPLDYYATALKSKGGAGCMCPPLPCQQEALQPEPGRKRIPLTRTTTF
Sequence of Somatostatin receptor type 1 (Rattus norvegicus, UniProt P28646) (P28646 whole entry): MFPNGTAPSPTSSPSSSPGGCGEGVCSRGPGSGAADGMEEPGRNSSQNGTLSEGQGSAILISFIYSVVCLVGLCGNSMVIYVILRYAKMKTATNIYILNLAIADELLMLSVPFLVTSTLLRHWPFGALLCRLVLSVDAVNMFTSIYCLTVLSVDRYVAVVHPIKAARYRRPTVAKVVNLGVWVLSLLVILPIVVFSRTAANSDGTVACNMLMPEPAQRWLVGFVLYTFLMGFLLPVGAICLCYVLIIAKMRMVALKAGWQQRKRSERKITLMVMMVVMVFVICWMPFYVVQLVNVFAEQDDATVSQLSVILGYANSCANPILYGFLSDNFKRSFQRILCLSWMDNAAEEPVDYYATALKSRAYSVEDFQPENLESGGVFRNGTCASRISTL
Sequence of Somatostatin receptor type 2 (Rattus norvegicus, UniProt P30680) (P30680 whole entry): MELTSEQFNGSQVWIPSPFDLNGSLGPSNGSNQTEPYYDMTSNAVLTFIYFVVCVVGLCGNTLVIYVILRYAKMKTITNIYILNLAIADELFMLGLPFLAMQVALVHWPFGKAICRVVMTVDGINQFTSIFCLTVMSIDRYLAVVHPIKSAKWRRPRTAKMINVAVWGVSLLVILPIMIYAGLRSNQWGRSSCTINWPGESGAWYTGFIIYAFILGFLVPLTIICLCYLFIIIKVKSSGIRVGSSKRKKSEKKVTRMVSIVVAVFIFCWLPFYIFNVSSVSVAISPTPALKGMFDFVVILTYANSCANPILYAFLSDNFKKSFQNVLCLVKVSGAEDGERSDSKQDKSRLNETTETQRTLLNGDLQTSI
Sequence of Somatostatin receptor type 2 (Homo sapiens, UniProt P30874) (P30874 whole entry): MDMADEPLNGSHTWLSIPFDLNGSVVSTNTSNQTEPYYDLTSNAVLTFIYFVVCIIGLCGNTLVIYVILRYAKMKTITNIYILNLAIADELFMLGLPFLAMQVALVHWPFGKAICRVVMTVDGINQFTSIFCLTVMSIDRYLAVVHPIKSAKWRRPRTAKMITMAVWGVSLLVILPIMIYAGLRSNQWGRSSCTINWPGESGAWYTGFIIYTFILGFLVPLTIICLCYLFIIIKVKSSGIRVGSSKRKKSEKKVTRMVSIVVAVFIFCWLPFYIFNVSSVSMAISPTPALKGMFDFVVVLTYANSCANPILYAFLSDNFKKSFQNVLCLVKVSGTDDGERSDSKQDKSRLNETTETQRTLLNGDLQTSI
Sequence of Somatostatin receptor type 1 (Homo sapiens, UniProt P30872) (P30872 whole entry): as the sequence (P28646 whole entry) above, with P8S, T11S, S16P, G20S, V25G, C26G, S32A, S45A, A385T, S389T counted along it
Sequence of Somatostatin receptor type 5 (P35346 whole entry): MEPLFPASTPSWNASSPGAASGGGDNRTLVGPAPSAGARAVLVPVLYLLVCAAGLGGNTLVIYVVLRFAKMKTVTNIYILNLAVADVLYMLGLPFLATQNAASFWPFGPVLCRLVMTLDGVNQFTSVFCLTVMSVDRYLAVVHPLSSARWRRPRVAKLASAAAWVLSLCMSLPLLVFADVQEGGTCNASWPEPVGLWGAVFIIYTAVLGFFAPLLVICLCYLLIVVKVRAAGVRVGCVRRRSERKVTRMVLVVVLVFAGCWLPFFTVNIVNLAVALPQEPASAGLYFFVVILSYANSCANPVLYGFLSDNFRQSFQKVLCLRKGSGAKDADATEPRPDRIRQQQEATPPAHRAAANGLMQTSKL

The compound `CC(Cc1ccc2c(c1)OCO2)CN1CC2CCCCC2C(C(=O)N2CCN(c3cccc4nccnc34)CC2)C1` (centres undefined) gave a Kd in experiment [1] of 1350 nM.
Consider `COC(=O)c1cc(CC(C)CN2C[C@@H]3CCCC[C@@H]3[C@H](C(=O)N3CCN(c4ccc([N+](=O)[O-])cc4)CC3)C2)cc(C(=O)OC)c1` (mixture of isomers), for which the Kd in experiment [2] was 398 nM; in experiment [1] it was 1.35 nM.
For the compound `O=C(CCN(CCC1c2ccccc2-c2ccccc21)CC1CC1)N1CCN(c2ccc([N+](=O)[O-])cc2)CC1`, the results for the Kd in experiment [2] and in [1] were 77.6 nM and 302 nM, respectively.
In the case of `C[C@@H](Cc1ccc2c(c1)OCO2)CN1C[C@@H]2CCCC[C@@H]2[C@H](C(=O)N2CCN(c3ccc(F)c(F)c3)CC2)C1`, the figures for the Kd in [2] and in experiment [1] were 912 nM and 8.51 nM, respectively.
For `CC(Cc1ccc2c(c1)OCO2)CN1C[C@@H](C(=O)N2CCN(c3ccc([N+](=O)[O-])cc3)CC2)C[C@@H]2CCCC[C@H]21` (mixture of isomers), the results for the Kd in [2] and in experiment [1] were 537 nM and 155 nM, respectively.
In the same order, the values of `CCNc1ccc(C[C@H](C)CN2C[C@@H]3CCCC[C@@H]3[C@H](C(=O)N3CCN(c4ccc(F)c(F)c4)CC3)C2)cn1` are 1910 nM and 28.8 nM.
`CC(Cc1ccc2c(c1)OCO2)CN1CC2CCCCC2C(C(=O)N2CCN(c3ccc(F)cc3)CC2)C1` (centres undefined) gave a Kd in experiment [1] of 57.5 nM.
For the compound `CC(Cc1ccc2c(c1)OCO2)CN1CC2CCCCC2C(C(=O)N2CCN(c3cccc(F)c3)CC2)C1` (centres undefined), binding in experiment [1] was put at a Kd of 200 nM.
With `CN(CCC(=O)N1CCN(c2ccc([N+](=O)[O-])cc2)CC1)CCC1c2ccccc2-c2ccccc21`, the Kd in experiment [2] is 7.59 nM; in [1] it was 1050 nM.
`CC(Cc1ccc2c(c1)OCO2)CN1CC2CCCCC2C(C(=O)N2CCN(c3cccc4nsnc34)CC2)C1` (centres undefined) had a Kd in experiment [1] of 191 nM.
For the compound `COC(=O)c1cc(CC(C)CN2C[C@H]3CCCC[C@H]3[C@@H](C(=O)N3CCN(c4ccc([N+](=O)[O-])cc4)CC3)C2)cc(C(=O)OC)c1` (mixture of isomers), the dissociation constant Kd was 2340 nM in [2] and 107 nM in experiment [1].
Turning to `Cc1nc2cc(C[C@H](C)CN3C[C@@H]4CCCC[C@@H]4[C@H](C(=O)N4CCN(c5ccc(F)c(F)c5)CC4)C3)ccc2o1`, the equilibrium dissociation constant (Kd) was 1380 nM in experiment [2]; 3.39 nM in experiment [1]; 417 nM in experiment [4]; 1100 nM in experiment [5]; 457 nM in experiment [7]; 5500 nM in [8]. This compound gave an equilibrium dissociation constant (Kd) in [9] of 229 nM. For the same compound, the Ratio is above 150 in experiment [3], above 150 in experiment [6] and 120 in [10].
As for `Cc1cn2cc(C[C@H](C)CN3C[C@@H]4CCCC[C@@H]4[C@H](C(=O)N4CCN(c5ccc(F)c(F)c5)CC4)C3)ccc2n1`, the Kd is 39.8 nM in [2] and 107 nM in [1]. Besides, the Ratio in experiment [11] was 0.4.
In turn, `CC(Cc1ccc2c(c1)OCO2)CN1CC2CCCCC2C(C(=O)N2CCN(c3cccc(=O)n3C)CC2)C1` (centres undefined) gave an equilibrium dissociation constant (Kd) in [1] of 2400 nM.
With `CC(Cc1ccc2c(c1)OCO2)CN1CC2CCCCC2C(C(=O)N2CCN(c3cccc4nonc34)CC2)C1` (centres undefined), binding in [1] was characterised by a dissociation constant (Kd) of 91.2 nM.
As to `O=C(C1CCCN(CCC2c3ccccc3-c3ccccc32)C1)N1CCN(c2ccc([N+](=O)[O-])cc2)CC1` (racemic), the Kd in experiment [2] was 120 nM; in experiment [1] it was 117 nM.
As to `CC(Cc1ccc2c(c1)OCO2)CN1CC2CCCCC2C(C(=O)N2CCN(c3ccc(F)c(F)c3)CC2)C1` (centres undefined), in [1], the Kd was 20.9 nM.
Regarding `COC(=O)c1cc(C[C@@H](C)CN2C[C@@H]3CCCC[C@@H]3[C@H](C(=O)N3CCN(c4ccc([N+](=O)[O-])cc4)CC3)C2)cc(C(=O)OC)c1`, the Kd in [2] was 437 nM; in [1] it was 2.24 nM.
`CC(Cc1ccc2c(c1)OCO2)CN1CC2CCCCC2C(C(=O)N2CCN(c3cccc4nncn34)CC2)C1` (centres undefined) gave a Kd in experiment [1] of 2690 nM.
The compound `CC(Cc1ccc2c(c1)OCO2)CN1CC2CCCCC2C(C(=O)N2CCN(c3ccc4nccnc4n3)CC2)C1` (centres undefined) showed a Kd in experiment [1] of 107 nM.
Take `C[C@@H](Cc1ccc2nsnc2c1)CN1C[C@@H]2CCCC[C@@H]2[C@H](C(=O)N2CCN(c3ccc(F)c(F)c3)CC2)C1`: the Kd in [2] was 1550 nM; in [1], 7.76 nM; in [4], 1020 nM; in [5], 1660 nM; in [7], 1170 nM; in experiment [8], 3550 nM. For the same compound, the equilibrium dissociation constant (Kd) in [9] was 151 nM. For the same compound, the Ratio in [3] is above 150; in experiment [6] it was above 150; in experiment [10], 130.
`CC(Cc1ccc2c(c1)OCO2)CN1CC2CCCCC2C(C(=O)N2CCN(c3ccc(Cl)cn3)CC2)C1` (centres undefined) showed a Kd in [1] of 91.2 nM.
In the case of `CC(Cc1ccc2c(c1)OCO2)CN1C[C@H]2CCCC[C@H]2[C@@H](C(=O)N2CCN(c3ccc([N+](=O)[O-])cc3)CC2)C1` (mixture of isomers), the Kd in experiment [2] was 912 nM; in experiment [1], 11 nM. Besides, in experiment [11], the Ratio was 100.
As to `CC(Cc1ccc2c(c1)OCO2)CN1CC2CCCCC2C(C(=O)N2CCN(c3cccc4nccn34)CC2)C1` (centres undefined), binding in experiment [1] was put at a Kd of 1260 nM.
Consider `COC(=O)c1cc(CC(C)CN2CC3CCCCC3C(C(=O)N3CCN(c4ccc([N+](=O)[O-])cc4)CC3)C2)cc(C(=O)OC)c1` (racemic), for which the Kd is 1000 nM in experiment [2] and 2.88 nM in experiment [1].
Turning to `CC(Cc1ccc2c(c1)OCO2)CN1CC2CCCCC2C(C(=O)N2CCN(c3ccc4nccn4n3)CC2)C1` (centres undefined), binding in [1] was put at a Kd of 240 nM.
Consider `C[C@@H](Cc1ccc2ocnc2c1)CN1C[C@@H]2CCCC[C@@H]2[C@H](C(=O)N2CCN(c3ccc(F)c(F)c3)CC2)C1`, for which the Kd in experiment [2] is 1620 nM; in [1] it was 11 nM.
On to `COc1ccc(C[C@@H](C)CN2C[C@H]3CCCC[C@H]3[C@@H](C(=O)N3CCN(c4ccc(F)c(F)c4)CC3)C2)cn1`, for which the Kd was 724 nM in [2]; 3630 nM in [1]; 6170 nM in experiment [4]; 91200 nM in experiment [5]; 813 nM in [7]; 38000 nM in experiment [8]. Besides, in experiment [9], binding was put at a Kd of 20900 nM. For the same compound, the pKb in experiment [12] amounted to 5.1.
`CC(Cc1ccc2c(c1)OCO2)CN1CC2CCCCC2C(C(=O)N2CCN(c3ccc4nonc4c3)CC2)C1` (centres undefined) had a dissociation constant (Kd) in experiment [1] of 20 nM.
Take `COC(=O)c1cc(C[C@H](C)CN2C[C@@H]3CCCC[C@@H]3[C@H](C(=O)N3CCN(c4ccc([N+](=O)[O-])cc4)CC3)C2)cc(C(=O)OC)c1`: the values for the Kd in experiment [2] and in experiment [1] were 933 nM and 1.23 nM, respectively. Also, the Ratio in [11] was found to be 760.
Regarding `CC(Cc1ccc2c(c1)OCO2)CN1C[C@H]2CCCC[C@H]2[C@H](C(=O)N2CCN(c3ccc([N+](=O)[O-])cc3)CC2)C1` (mixture of isomers), the Kd in experiment [2] is 6170 nM; in experiment [1], 1120 nM.
The compound `CC(Cc1ccc2c(c1)OCO2)CN1CC2CCCCC2C(C(=O)N2CCN(c3ccc4nsnc4n3)CC2)C1` (centres undefined) had a Kd in [1] of 95.5 nM.
Take `CC(Cc1ccc2c(c1)OCO2)CN1CC2CCCCC2C(C(=O)N2CCN(c3ccccn3)CC2)C1` (centres undefined): in [1], binding was characterised by a dissociation constant (Kd) of 331 nM.
`CC(Cc1ccc2c(c1)OCO2)CN1CC2CCCCC2C(C(=O)N2CCN(c3ccc4nonc4n3)CC2)C1` (centres undefined): the equilibrium dissociation constant (Kd) in [1] is 19.5 nM.
As to `CCOc1ccc(C[C@H](C)CN2C[C@@H]3CCCC[C@@H]3[C@H](C(=O)N3CCN(c4ccc(F)c(F)c4)CC3)C2)cn1`, the Kd was 2340 nM in experiment [2] and 14.1 nM in experiment [1].
For the compound `CC(Cc1ccc2c(c1)OCO2)CN1C[C@@H](C(=O)N2CCN(c3ccc([N+](=O)[O-])cc3)CC2)C[C@@H]2CCCC[C@@H]21` (mixture of isomers), the figures for the Kd in [2] and in experiment [1] were 2450 nM and 1230 nM, respectively.
`CC(Cc1ccc2c(c1)OCO2)CN1CC2CCCCC2C(C(=O)N2CCN(c3ccc(C#N)cn3)CC2)C1` (centres undefined) gave an equilibrium dissociation constant (Kd) in experiment [1] of 79.4 nM.
The compound `CC(Cc1ccc2c(c1)OCO2)CN1CC2CCCCC2C(C(=O)N2CCN(c3cccc(C(F)(F)F)n3)CC2)C1` (centres undefined) showed a dissociation constant Kd in experiment [1] of 741 nM.
With `CC(Cc1ccc2c(c1)OCO2)CN1C[C@H](C(=O)N2CCN(c3ccc([N+](=O)[O-])cc3)CC2)C[C@@H]2CCCC[C@@H]21` (mixture of isomers), the equilibrium dissociation constant (Kd) in experiment [2] is 490 nM; in [1], 162 nM.
With `Cc1nc2ccc(C[C@H](C)CN3C[C@@H]4CCCC[C@@H]4[C@H](C(=O)N4CCN(c5ccc(F)c(F)c5)CC4)C3)cn2n1`, the Ratio in experiment [11] is 620.
`CC(Cc1ccc2c(c1)OCO2)CN1CCCC(C(=O)N2CCN(c3ccc([N+](=O)[O-])cc3)CC2)C1` (racemic): the Kd in [2] is 102 nM; in experiment [1], 85.1 nM.
In the same order, the values of `C[C@@H](Cc1ccc2nccnc2c1)CN1C[C@@H]2CCCC[C@@H]2[C@H](C(=O)N2CCN(c3ccc(F)c(F)c3)CC2)C1` are 2630 nM and 10.7 nM.
On to `CC(Cc1ccc2c(c1)OCO2)CN1CC2CCCCC2C(C(=O)N2CCN(c3cccc(Cl)n3)CC2)C1` (centres undefined), for which the equilibrium dissociation constant (Kd) in experiment [1] is 407 nM.
In the case of `C[C@@H](Cc1ccc2ncnn2c1)CN1C[C@@H]2CCCC[C@@H]2[C@H](C(=O)N2CCN(c3ccc(F)c(F)c3)CC2)C1`, the Kd was 9120 nM in [2] and 34.7 nM in experiment [1].
Consider `CC(Cc1ccc2c(c1)OCO2)CN1CC2CCCCC2C(C(=O)N2CCN(c3cc4nccnc4cn3)CC2)C1` (centres undefined), for which the Kd in experiment [1] was 1580 nM.

The values are drawn from ChEMBL document CHEMBL1154945, “Decahydroisoquinoline derivatives as novel non-peptidic, potent and subtype-selective somatostatin sst(3) receptor antagonists” (Bioorg Med Chem Lett, 2010).
